The values below come from publication PMC3034256 (Chemistry & biology, 2011).

Format in all cases: biochemical
In assay [1] the target is VHR (Homo sapiens, UniProt P51452). In words: PTP-catalyzed pNPP hydrolysis, VHR. The method, boiled down: (§1)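 pNPP hydrolysis was run at 25 °C in 50 mM 3,3-dimethylglutarate, pH 7.0, 1 mM EDTA, ionic strength 0.15 M (NaCl). pNPP was fixed at each enzyme's experimentally determined Km, and reactions were started with enzyme. They were quenched with NaOH and corrected with no-enzyme controls. p-Nitrophenol was read at 405 nm. IC50 was fitted from AI/A0 = IC50/(IC50+[I]).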

Assay [2] addresses T1, HePTP (Homo sapiens, UniProt P35236).
T1 sequence (P35236 1-360): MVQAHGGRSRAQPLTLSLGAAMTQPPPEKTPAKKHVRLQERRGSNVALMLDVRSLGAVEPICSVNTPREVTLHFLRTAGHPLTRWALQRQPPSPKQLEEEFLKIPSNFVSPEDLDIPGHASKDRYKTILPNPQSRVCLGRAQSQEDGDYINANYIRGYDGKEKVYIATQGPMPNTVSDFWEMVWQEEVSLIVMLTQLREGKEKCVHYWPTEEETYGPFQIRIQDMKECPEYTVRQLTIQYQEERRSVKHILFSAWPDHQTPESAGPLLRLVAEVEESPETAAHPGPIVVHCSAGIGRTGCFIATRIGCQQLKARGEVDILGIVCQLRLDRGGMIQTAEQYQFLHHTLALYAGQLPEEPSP
In words: PTP-catalyzed pNPP hydrolysis, HePTP. The method, boiled down:
as §1

Assay [3] deals with T2, SHP2 (Homo sapiens, UniProt Q06124).
T2 sequence (Q06124 262-528): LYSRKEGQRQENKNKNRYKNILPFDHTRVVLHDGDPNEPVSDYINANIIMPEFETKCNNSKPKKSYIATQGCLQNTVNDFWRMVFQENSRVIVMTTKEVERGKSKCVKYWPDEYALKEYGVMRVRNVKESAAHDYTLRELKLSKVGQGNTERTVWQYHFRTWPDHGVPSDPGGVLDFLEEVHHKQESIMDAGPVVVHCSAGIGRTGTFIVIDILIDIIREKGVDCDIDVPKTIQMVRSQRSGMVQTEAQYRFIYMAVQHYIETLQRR
In words: PTP-catalyzed pNPP hydrolysis, SHP2. The method, boiled down:
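The SHP2 catalytic domain (residues 262–528) hydrolysed pNPP at 25 °C, pH 7.0 (50 mM 3,3-dimethylglutarate, 1 mM EDTA, ionic strength 0.15 M). Single-point screening used 10 µM final test compound. IC50 was measured at pNPP = Km by A405 after NaOH quench, fitted to AI/A0 = IC50/(IC50+[I]). For Ki and mode, initial rates at inhibitor 0–3 Ki and pNPP 0.2–5× apparent Km were fitted to kinetic equations.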

VHR, sequence (P51452 whole entry, species assumed): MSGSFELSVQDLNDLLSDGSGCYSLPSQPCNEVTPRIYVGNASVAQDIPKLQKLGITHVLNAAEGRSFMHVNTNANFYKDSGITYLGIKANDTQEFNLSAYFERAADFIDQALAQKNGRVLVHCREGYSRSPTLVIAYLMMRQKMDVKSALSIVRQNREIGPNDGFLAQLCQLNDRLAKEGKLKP

As a reminder, the IC50 is the concentration needed to halve the response being measured. One may read the Ki as the dissociation constant of the complex between target and ligand, obtained from inhibition or displacement. A high value points to weaker binding. On to `C=C/C(=C/C(=O)C[C@H](C)C[C@@H](C)CC[C@H](O)[C@H](C)C(=O)C[C@@H](O)[C@H](C)[C@@H](C)OC(=O)C[C@@H](O)C1=C(C)C(=O)OC1=O)CC` [TTN, tautomycetin], for which the IC50 in assay [1] is over 50 µM; in assay [2], over 50 µM; in assay [3], 2.9 ± 0.2 µM. The affinity in assay [3] corresponds to a Ki of 1.6 ± 0.1 µM. Also, the “reduction of SHP2 activity” value in assay [3] (10 µM compound, pNPP, pH 7, 25 °C) is listed as 80–90%. In addition, the “preference for SHP2 over all PTPs examined” value in assay [3] (from IC50 values) is listed as at least 5 fold. The “mode of SHP2 inhibition” value in assay [3] (pNPP hydrolysis, 25 °C, pH 7.0) is listed as “competitive inhibitors”.
